Legend:
[1] = substrate: NC(=O)c1cc(N2CC2)c([N+](=O)[O-])cc1[N+](=O)[O-]; test: (§1) Substrate activity at Escherichia coli nitroreductase nfsB assessed as Kcat using NADH as cofactor at […] in Tris-Cl buffer at pH 7.5 by spectrophotometric method
[2] = substrate: CS(=O)(=O)OCCN(CCBr)c1c(C(=O)NCCO)cc([N+](=O)[O-])cc1[N+](=O)[O-]; test: as §1
[3] = substrate: NC(=O)c1cc(N(CCCl)CCCl)c([N+](=O)[O-])cc1[N+](=O)[O-]; test: as §1
[4] = substrate: NC(=O)c1cc(N2CC2)c([N+](=O)[O-])cc1[N+](=O)[O-]; test: (§2) Substrate activity at Escherichia coli nitroreductase nfsB assessed as Km using NADH as cofactor in Tris-Cl buffer at pH 7.5 by spectrophotometric method; assay type: ADME
[5] = substrate: CS(=O)(=O)OCCN(CCBr)c1c(C(=O)NCCO)cc([N+](=O)[O-])cc1[N+](=O)[O-]; test: as §2; assay type: ADME
[6] = substrate: CCN(C(C)=O)c1cc([N+](=O)[O-])cc([N+](=O)[O-])c1; test: (§3) Substrate activity at Staphylococcus saprophyticus nitroreductase assessed as Km using NADPH as cofactor in presence of Tris-Cl buffer at pH 7.5 by spectrophotometric method; assay type: ADME
Method in brief: (§4)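 Michaelis–Menten parameters for recombinant Ssap-NtrB were measured spectrophotometrically at 25 °C in 25 mM Tris-Cl buffer pH 7.5 containing 5% DMSO as cosolvent.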

[7] = substrate: NC(=O)c1cc(N2CC2)c([N+](=O)[O-])cc1[N+](=O)[O-]; test: as §3; assay type: ADME; method in brief: as §4

B1: Oxygen-insensitive NAD(P)H nitroreductase (Escherichia coli K-12), P38489 (protein)
chain: MDIISVALKRHSTKAFDASKKLTPEQAEQIKTLLQYSPSSTNSQPWHFIVASTEEGKARVAKSAAGNYVFNERKMLDASHVVVFCAKTAMDDVWLKLVVDQEDADGRFATPEAKAANDKGRKFFADMHRKDLHDDAEWMAKQVYLNVGNFLLGVAALGLDAVPIEGFDAAILDAEFGLKEKGYTSLVVVPVGHHSVEDFNATLPKSRLPQNITLTEV
[1]
  kcat: 62 s⁻¹
[2]
  kcat: 60 s⁻¹
[3]
  kcat: 26.4 s⁻¹

B2: Oxygen-insensitive NAD(P)H nitroreductase (Escherichia coli K-12) (protein)
chain: B1 chain
[4]
  Km: 11000 µM
  kcat/Km: 5600 M⁻¹ s⁻¹
[5]
  Km: 4500 µM
  kcat/Km: 13000 M⁻¹ s⁻¹

B3: Putative nitroreductase (Staphylococcus saprophyticus subsp. saprophyticus ATCC 15305 = NCTC 7292) (protein)
chain: MINNNFEEILMNRKSVKVFDEQVKIPKAEMDEMIKKATTAPSSVNMQPWRFLVVESDEGKDTLRPLIRFNTRQNDSSAAMVVIFGDMKSQTNAEEIYGNAVKHDLMPEEVKQEMLKKVIPLYDNAPKEQMNDIVKIDSSLAAMQFMLVAKAHGYDTNPIGGFESDQIADAFGIDSERYVPVLIVAIGKAKNPAHGSYRLPTETVTKYV
[6]
  Km: 96.9 µM
[7]
  Km: 1070 µM
  kcat: 2.26 s⁻¹
  kcat/Km: 2120 M⁻¹ s⁻¹

Reference: ChEMBL document CHEMBL4393661, “PRODRUGS FOR NITROREDUCTASE BASED CANCER THERAPY- 2: Novel amide/Ntr combinations targeting PC3 cancer cells” (Eur J Med Chem, 2019)
